The list is not random: actives were taken first. Their share in the collection is about 5.8%.
IDH1 R132H inh: inhibitors of human IDH1 R132H; O75874; IDH1 R132H reductase, diaphorase/resazurin fluorescence, 60 min; inhibition, % at 10 µM; 70,000 compounds, 0.18% hits; AID 624101; in the data active = inhibition above about 34%;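 note: 0% = DMSO and 100% = no enzyme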
Target sequence (O75874 whole entry R132H): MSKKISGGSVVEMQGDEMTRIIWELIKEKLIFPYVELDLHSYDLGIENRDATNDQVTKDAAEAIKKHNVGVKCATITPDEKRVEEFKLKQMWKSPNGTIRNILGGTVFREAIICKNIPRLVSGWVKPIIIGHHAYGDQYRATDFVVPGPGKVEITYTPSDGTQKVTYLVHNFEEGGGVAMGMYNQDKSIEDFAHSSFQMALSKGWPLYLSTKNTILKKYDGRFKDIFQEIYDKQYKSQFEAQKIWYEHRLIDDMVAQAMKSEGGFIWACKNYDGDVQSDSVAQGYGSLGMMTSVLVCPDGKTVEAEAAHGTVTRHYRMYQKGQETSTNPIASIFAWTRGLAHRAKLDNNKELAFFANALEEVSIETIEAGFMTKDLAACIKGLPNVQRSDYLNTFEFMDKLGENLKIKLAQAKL
GASC1 inh: blocks human GASC-1 (KDM4C) demethylase activity. Q9H3R0. GST-KDM4C 2-372, H3K9me3 peptide, LANCE TR-FRET. inhibition, % at 12.5 µM. 96,000 compounds, 0.15% hits. AID 720574;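 active = mean replicate inhibition above about 25%, with at least 55% of replicates also reaching it, limit read from the data, passing the limit was not always enough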
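System: N-terminal GST-fused human GASC-1 (KDM4C) fragment, residues 2-372; amount: enzyme final amount 10 nM; incubation: reaction 30 min RT, detection step 1 h RT; medium: HEPES buffer, pH 7.5, plus ascorbate; technique: LANCE TR-FRET, Eu antibody, ULight-streptavidin, EDTA, ex 340 nm, em 618/671 nm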
Pf Dd2 inh: P. falciparum Dd2 growth inhibition; SYBR Green, 72 h; hits give low values; activity change, % at 10 µM; 94,000 compounds, 2.3% hits; in the data active = activity change below about -80%
Tcruzi prolif: blocks T. cruzi growth in NIH3T3 culture; 77,000 compounds, 5.9% hits; inhibition, % at 8.34 µM; T. cruzi beta-gal in NIH3T3, GalScreen luminescence, 90 h;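 active = mean inhibition above about 93%, with at least 55% of replicates each passing it, limit read from the data, passing the limit was not always enough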
* = called active by the depositor.

Results for C[C@H]1CN([C@@H](C)CO)S(=O)(=O)c2ccc(C#Cc3ccccc3F)cc2O[C@H]1CN(C)C(=O)Cc1cccnc1 ?
IDH1 R132H inh: 16; GASC1 inh: -2; Pf Dd2 inh: -83*; Tcruzi prolif: 50

What do the screens show for `C[C@H]1CN([C@@H](C)CO)C(=O)c2c(c3ccccc3n2C)-c2ccccc2CO[C@H]1CN(C)S(=O)(=O)c1ccc(Cl)cc1`?
IDH1 R132H inh: -2; GASC1 inh: 0; Pf Dd2 inh: -86*; Tcruzi prolif: 73

How did CCC(=O)N1[C@H](CO)[C@@H](c2ccccc2)C12CN(CCC(F)(F)F)C2 do in these assays?
GASC1 inh: -1; Pf Dd2 inh: 4

How did O=C(CN(C1CCCCC1)S(=O)(=O)c1ccc(F)cc1)Nc1cc(Cl)ccc1Cl do in these assays?
IDH1 R132H inh: 0

What do the screens show for `C[C@H](CO)N1C[C@H](C)[C@H](CN(C)CC2CC2)Oc2ccc(NC(=O)Nc3ccccc3)cc2CC1=O`?
IDH1 R132H inh: 1; GASC1 inh: -3; Pf Dd2 inh: -89*; Tcruzi prolif: -27

How did COc1ccc(-c2ccc([C@H]3[C@H](C#N)N(C(=O)NC(C)C)[C@H]3CO)cc2)cc1 do in these assays?
GASC1 inh: -1; Pf Dd2 inh: -54; Tcruzi prolif: 90

How did CCn1c(SCC(=O)Nc2ccccc2C(F)(F)F)nnc1-c1ccc(N)cc1 do in these assays?
IDH1 R132H inh: 1

How did C[C@H]1CCCCO[C@@H](CN(C)C(=O)Nc2ccc(C(F)(F)F)cc2)[C@@H](C)CN([C@@H](C)CO)C(=O)c2cc(NS(=O)(=O)c3ccc(F)cc3)ccc2O1 do in these assays?
GASC1 inh: 0; Pf Dd2 inh: -46; Tcruzi prolif: 87

What do the screens show for `COc1cccc(CN2CC3(CCN(Cc4ccccn4)CC3)c3c([nH]c4cc(OC)ccc34)[C@@H]2CO)c1`?
GASC1 inh: 2; Pf Dd2 inh: -89*

Results for C[C@H](CO)N1C[C@H](C)[C@H](CN(C)S(=O)(=O)c2ccc(Cl)cc2)Oc2ccc(NC(=O)CCCCCC(=O)Nc3ccccc3N)cc2CC1=O ?
GASC1 inh: 0; Pf Dd2 inh: -91*; Tcruzi prolif: 58

What do the screens show for `COc1cccc(S(=O)(=O)Nc2ccc3c(c2)[C@H]2C[C@@H](CC(=O)O)O[C@H](CO)[C@H]2O3)c1`?
IDH1 R132H inh: 72*; GASC1 inh: 38*; Pf Dd2 inh: 16; Tcruzi prolif: 14

What do the screens show for `COc1cccc(S(=O)(=O)N2CCCCN3[C@H](CO)[C@@H](c4ccc(-c5cncnc5)cc4)[C@H]3C2)c1`?
GASC1 inh: -1; Pf Dd2 inh: -2; Tcruzi prolif: 54

How did Cc1ccc(S(=O)(=O)Nc2ccc3c(c2)CC(=O)N([C@@H](C)CO)C[C@@H](C)[C@@H](CN(C)Cc2ccc(C(=O)Nc4ccccc4N)cc2)O3)cc1 do in these assays?
IDH1 R132H inh: 0; GASC1 inh: -2; Pf Dd2 inh: -88*; Tcruzi prolif: 67

How did C[C@H]1CCCCO[C@H](CN(C)Cc2ccc(C(F)(F)F)cc2)[C@@H](C)CN([C@@H](C)CO)C(=O)c2cc(NC(=O)CCCN(C)C)ccc2O1 do in these assays?
GASC1 inh: 4; Pf Dd2 inh: -86*; Tcruzi prolif: 61

Results for C[C@H]1CCCCO[C@H](CN(C)C(=O)Nc2ccc(C(F)(F)F)cc2)[C@@H](C)CN([C@@H](C)CO)C(=O)c2cc(NC(=O)Nc3ccc(F)cc3)ccc2O1 ?
IDH1 R132H inh: 0; GASC1 inh: 0; Pf Dd2 inh: -80*; Tcruzi prolif: 101

Results for COc1ccc(CN(C)C[C@H]2Oc3c(NC(=O)c4ccc(-c5nccs5)cc4)cccc3C(=O)N([C@@H](C)CO)C[C@H]2C)cc1 ?
IDH1 R132H inh: -8; GASC1 inh: -1; Pf Dd2 inh: -82*

What do the screens show for `N#C[C@@H]1[C@H](c2ccc(C#Cc3ccccc3F)cc2)[C@H](CO)N1C(=O)C1CCCC1`?
GASC1 inh: 5; Pf Dd2 inh: -88*

What do the screens show for `C[C@@H]1CCCCO[C@H](CN(C)Cc2ccc3c(c2)OCO3)[C@@H](C)CN([C@@H](C)CO)C(=O)c2cc(NC(=O)Nc3cccc4ccccc34)ccc2O1`?
IDH1 R132H inh: 2; GASC1 inh: -2; Pf Dd2 inh: -88*; Tcruzi prolif: 69

How did COc1ccc(CN(C)C[C@@H]2OCCCC[C@H](C)Oc3ccc(NC(=O)Nc4cccc5ccccc45)cc3C(=O)N([C@H](C)CO)C[C@H]2C)cc1 do in these assays?
Pf Dd2 inh: -90*; Tcruzi prolif: 106

How did C[C@@H]1CN([C@@H](C)CO)C(=O)c2cc(NC(=O)c3ccccc3)ccc2O[C@@H](C)CCCCO[C@@H]1CN(C)S(=O)(=O)c1ccccc1 do in these assays?
GASC1 inh: -1; Pf Dd2 inh: -62; Tcruzi prolif: 27

What do the screens show for `CC(C)NC[C@@H]1[C@@H](c2ccc(C3=CCCCC3)cc2)[C@@H](CO)N1C(=O)CC1CC1`?
Pf Dd2 inh: -83*

What do the screens show for `C[C@@H]1CCCCO[C@H](CN(C)C(=O)C2CCCCC2)[C@@H](C)CN([C@@H](C)CO)C(=O)c2cc(NC(=O)Nc3ccc(F)cc3)ccc2O1`?
IDH1 R132H inh: 0; GASC1 inh: 0; Pf Dd2 inh: -90*; Tcruzi prolif: 86

What do the screens show for `COc1ccc(S(=O)(=O)N(C)C[C@@H]2Oc3c(NC(=O)CCCCCC(=O)Nc4ccccc4N)cccc3C(=O)N([C@@H](C)CO)C[C@H]2C)cc1`?
IDH1 R132H inh: 0; GASC1 inh: -1; Pf Dd2 inh: -83*

How did N#C[C@@H]1N[C@H](CO)[C@@H]1c1ccc(C#Cc2ccccc2F)cc1 do in these assays?
GASC1 inh: -1; Pf Dd2 inh: 7; Tcruzi prolif: 79

How did COc1ccc2c3c(n(C)c2c1)[C@@H](CO)N(C(=O)CN(C)C)CC31CN(S(C)(=O)=O)C1 do in these assays?
GASC1 inh: 2; Pf Dd2 inh: 18

How did COc1ccc2c3c([nH]c2c1)[C@H](CO)N(Cc1ccccn1)CC31CCN(Cc2cccc(F)c2)CC1 do in these assays?
GASC1 inh: 3; Pf Dd2 inh: -78

Results for C[C@@H]1CN([C@@H](C)CO)C(=O)c2c(c3ccccc3n2C)-c2ccccc2CO[C@@H]1CN(C)Cc1cccc(C(F)(F)F)c1 ?
GASC1 inh: 6; Pf Dd2 inh: -90*

How did C[C@H](CO)N1C[C@H](C)[C@@H](CN(C)S(=O)(=O)c2cn(C)cn2)OCCCC[C@H](C)Oc2ccc(NC(=O)NC3CCCCC3)cc2C1=O do in these assays?
GASC1 inh: -1; Pf Dd2 inh: 14; Tcruzi prolif: -18

What do the screens show for `O=C(Nc1ccccc1)N1CCCCN2[C@H](CO)[C@@H](c3ccc(C#Cc4cccnc4)cc3)[C@H]2C1`?
GASC1 inh: -1; Pf Dd2 inh: -56; Tcruzi prolif: -4

What do the screens show for `COc1cccc(-c2cccc(-c3nc(C(=O)Nc4ccc(-c5ccccc5)cc4)cc4c3[C@@H](CCO)N(S(=O)C(C)(C)C)C4)c2)c1` (stereo partly specified)?
GASC1 inh: -3; Pf Dd2 inh: -84*

Results for C[C@@H]1CN([C@H](C)CO)C(=O)c2cc(NC(=O)Cc3ccccc3)ccc2O[C@@H](C)CCCCO[C@H]1CN(C)C(=O)Nc1cccc2ccccc12 ?
IDH1 R132H inh: 0; GASC1 inh: 0; Pf Dd2 inh: -87*; Tcruzi prolif: 73

Results for C[C@H](CO)N1C[C@H](C)[C@H](CN(C)C(=O)Nc2cc(F)ccc2F)Oc2cc(/C=C/c3ccccc3)ccc2S1(=O)=O ?
IDH1 R132H inh: 0; GASC1 inh: -1; Pf Dd2 inh: -88*

Screens (PubChem)
